The target in test [1] is T1, Melanocyte-stimulating hormone receptor (Homo sapiens, UniProt Q01726). The test is described as follows: Displacement of [125I]NDP-alpha-MSH from human MC1R expressed in HEK293 cells. Type of test: cell-based. A general note: Displacement assays read how much labelled ligand stays bound in the presence of the test substance.
Target sequence in this assay (Q01726 whole entry): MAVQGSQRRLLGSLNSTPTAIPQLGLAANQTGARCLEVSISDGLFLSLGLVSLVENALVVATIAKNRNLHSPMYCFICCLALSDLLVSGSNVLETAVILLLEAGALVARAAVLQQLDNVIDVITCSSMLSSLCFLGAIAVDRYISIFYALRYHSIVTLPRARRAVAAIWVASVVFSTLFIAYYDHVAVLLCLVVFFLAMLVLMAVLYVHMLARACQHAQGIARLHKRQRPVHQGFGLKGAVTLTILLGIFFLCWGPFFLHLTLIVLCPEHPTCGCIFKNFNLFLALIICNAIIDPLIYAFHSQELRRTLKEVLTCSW
Test [2] has as its target T2, Melanocortin receptor 3 (Homo sapiens, UniProt P41968). Kind of test: Displacement of [125I]NDP-alpha-MSH from human MC3R expressed in HEK293 cells. It is filed as cell-based.
For test [3], the target named is T3, Melanocortin receptor 4 (Homo sapiens, UniProt P32245). Kind of test: Displacement of [125I]NDP-alpha-MSH from human MC4R expressed in HEK293 cells. Type of test: cell-based.
T3 sequence (P32245 whole entry): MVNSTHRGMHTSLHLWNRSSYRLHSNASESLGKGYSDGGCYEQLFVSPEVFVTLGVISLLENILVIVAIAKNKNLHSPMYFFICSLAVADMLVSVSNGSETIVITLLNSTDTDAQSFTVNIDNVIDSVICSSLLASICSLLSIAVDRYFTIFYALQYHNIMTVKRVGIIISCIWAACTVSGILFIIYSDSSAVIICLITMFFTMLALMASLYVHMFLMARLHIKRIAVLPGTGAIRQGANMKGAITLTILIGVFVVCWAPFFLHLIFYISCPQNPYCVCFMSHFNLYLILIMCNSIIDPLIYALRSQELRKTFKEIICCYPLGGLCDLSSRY
In test [4] the target is T4, Melanocortin receptor 5 (Homo sapiens, UniProt P33032). Kind of test: Displacement of [125I]NDP-alpha-MSH from human MC5R expressed in HEK293 cells. It is filed as cell-based.
T4 sequence (P33032 whole entry): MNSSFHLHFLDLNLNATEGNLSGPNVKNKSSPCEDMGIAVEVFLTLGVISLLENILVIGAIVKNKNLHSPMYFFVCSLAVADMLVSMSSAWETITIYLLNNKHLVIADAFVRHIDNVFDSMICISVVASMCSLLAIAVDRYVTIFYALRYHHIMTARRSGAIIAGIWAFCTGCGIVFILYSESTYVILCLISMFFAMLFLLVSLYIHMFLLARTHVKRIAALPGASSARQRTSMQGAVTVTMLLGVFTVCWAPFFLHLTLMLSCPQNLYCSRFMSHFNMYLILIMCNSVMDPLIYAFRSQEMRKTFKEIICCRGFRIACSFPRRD
Test [5] deals with T1, Melanocyte-stimulating hormone receptor. The test is described as follows: Activity at human MC1R expressed in HEK293 cells assessed by measuring intracellular cAMP accumulation. Type of test: functional, cell-based. Put shortly: (§1)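 Whole HEK293 cells expressing the human melanocortin receptor were incubated with ligand, and the cAMP they produced was measured as the read-out of adenylate cyclase activation.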
Target sequence in this assay (Q01726 whole entry): as the sequence (Q01726 whole entry) above

The target in test [6] is T2, Melanocortin receptor 3. Kind of test: Activity at human MC3R expressed in HEK293 cells assessed by measuring intracellular cAMP accumulation. Type of test: functional, cell-based. In short, it runs like this:
as §1
(In general: Changes in cAMP serve as a functional read-out for many G protein-coupled receptors.)

Test [7] addresses T4, Melanocortin receptor 5. The test is described as follows: Activity at human MC5R expressed in HEK293 cells assessed by measuring intracellular cAMP accumulation. Type of test: functional, cell-based. Put shortly: as §1
Test [8] has as its target T3, Melanocortin receptor 4. The test is described as follows: Activity at human MC4R expressed in HEK293 cells assessed by measuring intracellular cAMP accumulation. It is filed as functional, cell-based. Put shortly: as §1
Test [9] concerns the target T4, Melanocortin receptor 5. The test is described as follows: Displacement of [125I]NDP-alpha-MSH from human MC5R expressed in HEK293 cells relative to MT-II. Type of test: cell-based. In short, it runs like this: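 Binding efficiency was measured on whole HEK293 cells expressing hMC5R, by competition with 125I-NDP-α-MSH. It is the maximum radioligand displacement by the test compound divided by the maximum displacement caused by excess MT-II.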

Test [10] addresses T1, Melanocyte-stimulating hormone receptor. Kind of test: Activity at human MC1R expressed in HEK293 cells assessed as activation of adenylate cyclase. It is filed as functional, cell-based. Also on record: concentration or dose not given beside the values. In short, it runs like this:
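Whole HEK293 cells expressing the human melanocortin receptor were incubated with ligand, and the cAMP they produced was measured as the read-out of adenylate cyclase activation. EC50 is the concentration giving 50% of maximal intracellular cAMP accumulation.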
Target sequence in this assay (Q01726 whole entry, looked up): as the sequence (Q01726 whole entry) above

In test [11] the target is T2, Melanocortin receptor 3. Kind of test: Activity at human MC3R expressed in HEK293 cells assessed as activation of adenylate cyclase. Type of test: functional, cell-based. Also on record: concentration or dose not given beside the values. Put shortly: as §1
In test [12] the target is T4, Melanocortin receptor 5. The test is described as follows: Activity at human MC5R expressed in HEK293 cells assessed as activation of adenylate cyclase. It is filed as functional, cell-based. The arrangement: concentration or dose not given beside the values. In short, it runs like this: as §1
Test [13] has as its target T3, Melanocortin receptor 4. Kind of test: Activity at human MC4R expressed in HEK293 cells assessed as activation of adenylate cyclase. It is filed as functional, cell-based. Also on record: concentration or dose not given beside the values. Put shortly: as §1
In test [14] the target is T1, Melanocyte-stimulating hormone receptor. Kind of test: Displacement of [125I]NDP-alpha-MSH from human MC1R expressed in HEK293 cells relative to MT-II. Type of test: cell-based.
Target sequence in this assay (Q01726 whole entry, looked up): as the sequence (Q01726 whole entry) above

Drawing on ChEMBL document CHEMBL1137290, “Design, synthesis, and biological evaluation of a new class of small molecule peptide mimetics targeting the melanocortin receptors” (Bioorg Med Chem Lett, 2006), this text covers IC50, EC50 and Activity for nine compounds.

Bounds are passed on as bounds.

T2 sequence (P41968 whole entry): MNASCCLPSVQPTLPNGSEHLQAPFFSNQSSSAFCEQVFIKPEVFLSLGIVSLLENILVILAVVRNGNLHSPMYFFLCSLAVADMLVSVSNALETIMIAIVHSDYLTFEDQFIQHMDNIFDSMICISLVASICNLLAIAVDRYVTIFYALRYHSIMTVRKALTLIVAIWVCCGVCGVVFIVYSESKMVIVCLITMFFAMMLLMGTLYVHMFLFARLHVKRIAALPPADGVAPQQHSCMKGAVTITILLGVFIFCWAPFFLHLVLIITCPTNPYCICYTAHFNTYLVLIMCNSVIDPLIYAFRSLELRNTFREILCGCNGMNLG

For orientation: IC50 means the concentration at which inhibition is half-maximal. The EC50 is the concentration that produces a half-maximal response. Take `NC(N)=NCCC[C@H](NC(=O)CCc1c[nH]c2ccccc12)C(=O)N1C[C@@H]2CCCN2C[C@@H]1Cc1ccccc1`: the half-maximal inhibitory concentration (IC50) in [1] was over 10 µM; at Melanocortin receptor 3 [2], over 10 µM; at Melanocortin receptor 4 [3] it was over 10 µM; at Melanocortin receptor 5 [4], 0.0001 µM. For the same compound, the EC50 (in test [5]; on Melanocortin receptor 3 [6]; on Melanocortin receptor 5 [7]; on Melanocortin receptor 4 [8]) was over 10 µM throughout.

Regarding `N=C(N)NCCC[C@H](NC(=O)CCc1c[nH]c2ccccc12)C(=O)N1C[C@@H]2CCCN2C[C@@H]1Cc1ccccc1`, the Activity on Melanocortin receptor 5 [9] was 60%; in test [10] it was 20%; on Melanocortin receptor 3 [11], 0%; at Melanocortin receptor 5 [12] it was 0%; on Melanocortin receptor 4 [13], 0%.

`O=C(Cc1ccccc1)N1C[C@@H]2CCCN2C[C@@H]1Cc1ccccc1`: the IC50 was 0.0022 µM in test [1], 0.35 µM on Melanocortin receptor 3 [2], over 10 µM on Melanocortin receptor 4 [3] and over 10 µM on Melanocortin receptor 5 [4]. Also, the Activity in test [14] is 80%; in test [10], 0%; at Melanocortin receptor 3 [11] it was 0%; at Melanocortin receptor 5 [12], 0%; on Melanocortin receptor 4 [13], 30%. Moreover, the EC50 in [5] is over 10 µM; at Melanocortin receptor 3 [6] it was over 10 µM; at Melanocortin receptor 5 [7] it was over 10 µM; at Melanocortin receptor 4 [8], 0.0027 µM.

For the compound `O=C(CCC(=O)N1C[C@@H]2CCCN2C[C@@H]1Cc1ccccc1)NCCc1c[nH]c2ccccc12`, the IC50 in test [1] is over 10 µM; on Melanocortin receptor 3 [2], over 10 µM; on Melanocortin receptor 4 [3] it was over 10 µM; at Melanocortin receptor 5 [4], 0.0005 µM. The Activity at Melanocortin receptor 5 [9] was 50%; in test [10], 0%; at Melanocortin receptor 3 [11], 0%; at Melanocortin receptor 5 [12] it was 0%; on Melanocortin receptor 4 [13], 0%. For the same compound, the concentration for a half-maximal effect (EC50) (in [5]; on Melanocortin receptor 3 [6]; on Melanocortin receptor 5 [7]; at Melanocortin receptor 4 [8]) was over 10 µM each time.

For `O=C(CCc1c[nH]c2ccccc12)N1C[C@@H]2CCCN2C[C@H]1Cc1ccccc1`, the half-inhibitory concentration (IC50) in test [1] was 0.004 µM; on Melanocortin receptor 3 [2], 0.0012 µM; on Melanocortin receptor 4 [3], over 10 µM; on Melanocortin receptor 5 [4], over 10 µM. Moreover, the Activity was determined as 50% in test [14]; 0% in test [10]; 0% at Melanocortin receptor 3 [11]; 0% on Melanocortin receptor 5 [12]; 0% at Melanocortin receptor 4 [13]. The half-maximal effective concentration (EC50) (in test [5]; on Melanocortin receptor 3 [6]; on Melanocortin receptor 5 [7]; on Melanocortin receptor 4 [8]) was over 10 µM throughout.

For the compound `O=C(CCc1c[nH]c2ccccc12)N1C[C@@H]2CCCN2C[C@@H]1Cc1ccccc1`, the IC50 in [1] is over 10 µM; on Melanocortin receptor 3 [2], over 10 µM; on Melanocortin receptor 4 [3] it was over 10 µM; on Melanocortin receptor 5 [4], 0.0008 µM. Besides, the Activity is 50% on Melanocortin receptor 5 [9]; 0% in test [10]; 0% on Melanocortin receptor 3 [11]; 0% on Melanocortin receptor 5 [12]; 0% at Melanocortin receptor 4 [13]. In addition, the EC50 (in test [5]; on Melanocortin receptor 3 [6]; at Melanocortin receptor 5 [7]; on Melanocortin receptor 4 [8]) was over 10 µM each time.

In the case of `O=C(CCc1c[nH]c2ccccc12)NCCCCCC(=O)N1C[C@@H]2CCCN2C[C@@H]1Cc1ccccc1`, the concentration for half-maximal inhibition (IC50) in test [1] was over 10 µM; on Melanocortin receptor 3 [2], over 10 µM; at Melanocortin receptor 4 [3], over 10 µM; on Melanocortin receptor 5 [4], 0.0004 µM. Also, the Activity came to 65% on Melanocortin receptor 5 [9]; 0% in [10]; 0% on Melanocortin receptor 3 [11]; 0% at Melanocortin receptor 5 [12]; 0% at Melanocortin receptor 4 [13]. The EC50 (in test [5]; at Melanocortin receptor 3 [6]; on Melanocortin receptor 5 [7]; at Melanocortin receptor 4 [8]) was over 10 µM in each case.

In the case of `O=C(CCC(=O)N1C[C@@H]2CCCN2C[C@H]1Cc1ccccc1)NCCc1c[nH]c2ccccc12`, the IC50 was over 10 µM in test [1], over 10 µM on Melanocortin receptor 3 [2], over 10 µM at Melanocortin receptor 4 [3] and 0.0001 µM on Melanocortin receptor 5 [4]. Moreover, the Activity came out at 60% on Melanocortin receptor 5 [9]; 0% in test [10]; 0% at Melanocortin receptor 3 [11]; 0% on Melanocortin receptor 5 [12]; 0% at Melanocortin receptor 4 [13]. The EC50 (in test [5]; at Melanocortin receptor 3 [6]; at Melanocortin receptor 5 [7]; on Melanocortin receptor 4 [8]) was over 10 µM throughout.

For the compound `O=C(Cc1ccccc1)N1C[C@@H]2CCCN2C[C@H]1Cc1ccccc1`, the IC50 in test [1] is 0.0013 µM; on Melanocortin receptor 3 [2] it was 0.005 µM; on Melanocortin receptor 4 [3] it was 0.0012 µM; at Melanocortin receptor 5 [4], over 10 µM. In addition, the Activity in [14] is 90%; in test [10], 0%; at Melanocortin receptor 3 [11] it was 0%; at Melanocortin receptor 5 [12], 0%; at Melanocortin receptor 4 [13], 0%. Besides, the EC50 (in [5]; at Melanocortin receptor 3 [6]; on Melanocortin receptor 5 [7]; on Melanocortin receptor 4 [8]) was over 10 µM throughout.
